Source: publication PMC4407803 (Journal of medicinal chemistry, 2015)
Read-outs that look alike come from different tables or passages of the source.

Key:
[1] = tested on: Jurkat cells (human T-cell leukemia); assay: In vitro antiproliferative activity; type: cell-based; conditions: 72 h, read-out: IC50 Jurkat
Procedure, shortened: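 Cells grown in RPMI-1640; 8 × 10^3 cells per well, pre-incubated 18 h at 37 °C, 5% CO2. Medium replaced with fresh medium containing test compound at several concentrations (from 10 mM DMSO stocks; DMSO ≤0.25% final), 72 h at 37 °C.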

[2] = tested on: BNL 1ME A.7R.1 hepatocellular carcinoma tumors; assay: In vivo antitumor activity, syngeneic hepatocellular carcinoma model; conditions: Balb/c mice; for tumor growth inhibition vs control (significance): 5 mg/kg intraperitoneally daily
Procedure, shortened: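 Male Balb/c mice, 8 weeks old, injected subcutaneously in the dorsal region with 10^7 BNL 1ME A.7R.1 cells in 200 μL sterile PBS. At about 100 mm3, mice were randomized into four groups of 5. Tumors measured by caliper daily for 7 days; V = AB2/2.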

[3] = tested on: panel of seven human cancer cell lines; assay: Antiproliferative activity over the panel of seven human cancer cell lines; type: cell-based
Procedure, shortened: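 Jurkat, RS4;11 and HL-60 cells grown in RPMI-1640; MCF-7, A549, HeLa and HT-29 cells in DMEM; both media with 10% FBS plus penicillin/streptomycin. 8 × 10^3 cells/well settled 18 h at 37 °C, 5% CO2, then exposed to graded compound for 72 h. DMSO ≤0.25%. MTT viability read.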

HUVECs [4] = assay: HUVEC motility; type: cell-based, human
Procedure, shortened: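 Primary cord-vein HUVECs (passages 1–6) grown to confluence (1 × 10^5 seeded) on 0.1% collagen type I. Monolayer scratched with a pipet tip, washed with PBS, then exposed to test compound. Wells photographed at intervals (6 and 24 h). Wound width measured in four areas and compared with initial width. Three independent experiments; significance versus untreated control.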

HeLa cells [5] = assay: Annexin-V/PI apoptosis assay; type: cell-based, human; conditions: 24 or 48 h
Procedure, shortened: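 HeLa cells exposed to test compound for 24 or 48 h. Cells harvested and double-stained with annexin-V-FITC and PI. Surface phosphatidylserine exposure read by flow cytometry.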

[6] = tested on: BL6-B16 murine melanoma tumor blood vessels; assay: Antivascular activity in vivo, CD31 vessel count in BL6-B16 melanoma; conditions: 30 mg/kg ip, 24 h, C57BL/6 mice, P < 0.05
Procedure, shortened: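 Six-week-old C57BL/6 mice received 10^5 BL6-B16 melanoma cells in PBS subcutaneously in the dorsolateral flank. At 300 mm3 tumor volume, a single ip dose of 30 mg/kg in DMSO (50 μL) was given. Tumors excised 24 h later, OCT-embedded, frozen, cut into 4–5 μm cryosections. Stained with rat anti-mouse CD31 (1:200) and biotinylated anti-rat secondary. CD31+ vessels counted in 5 fields/section (40× objective); five mice/group.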

PBL stimulated with PHA = assay: Cytotoxicity in noncancer cells, PHA-stimulated PBL; type: cell-based; conditions: Homo sapiens, 72 h, read-out: IC50 PBLPHA
Procedure, shortened: (§1)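 Peripheral blood lymphocytes from healthy donors isolated on a Lymphoprep gradient, washed, held overnight at 1.0 × 10^6 cells/mL in RPMI-1640 with 10% FBS. Nonadherent cells reseeded at 5 × 10^5 cells/mL. PHA-stimulated set received 2.5 μg/mL PHA; resting set had no PHA. Graded compound for 72 h; viability by MTT.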

HeLa cells [7] = assay: Western blot analysis of caspases and Bcl-2 family proteins; type: cell-based, human; conditions: for Mcl-1 expression: 48 h, 100 and 250 nM
Procedure, shortened: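 Treated HeLa cells washed in cold PBS and lysed on ice for 30 min. Lysates cleared at 15000g, 4 °C, for 10 min; protein measured by BCA. 10 μg protein resolved on 7.5–15% SDS-PAGE and transferred to PVDF. Membranes blocked in 5% BSA/Tween-PBS overnight at 4 °C. Primary antibodies (e.g., Mcl-1) applied 2 h at room temperature, then peroxidase secondary for 60 min; ECL detection. β-actin reprobe used as loading control.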

HeLa cells [8] = assay: Mitochondrial membrane potential; type: cell-based, human; conditions: 24 or 48 h
Procedure, shortened: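 HeLa cells exposed to compound for 24 or 48 h, then stained with H2-DCFDA for reactive oxygen species. Fluorescence read by flow cytometry. Parallel JC-1 staining assessed mitochondrial membrane potential. Three independent experiments.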

Jurkat and HeLa cells = assay: Flow cytometric analysis of cell cycle distribution; type: cell-based, human; conditions: for lowest concentration giving a rise in G2/M cells: 24 h treatment
Procedure, shortened: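 5 × 10^5 HeLa or Jurkat cells exposed to graded compound concentrations for 24 h. Cells collected, fixed in ice-cold 70% ethanol, treated with lysis buffer containing RNase A and 0.1% Triton X-100, then stained with propidium iodide. DNA content measured by flow cytometry; phase distribution derived from DNA histograms.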

HUVECs [9] = assay: Disruption of HUVEC capillary-like tubules on Matrigel; type: cell-based, human; conditions: 1 h or 3 h incubation
Procedure, shortened: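 HUVECs isolated from umbilical cord veins, kept in M200 with low-serum growth supplement, and used at passages 1–6. Matrigel gelled 30 min at 37 °C, overlaid with 6 × 10^4 cells; tubules allowed to form for 6 h. Compound then added for 1 or 3 h. Five fields/well photographed at 10×. Image analysis quantified tubule length, mesh area/number, % area covered and branch points. Three independent experiments.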

[10] = tested on: chick embryo chorioallantoic membrane (CAM) blood vessels; assay: CAM assay in fertilized chicken eggs; type: in vivo
[11] = Body weight during in vivo antitumor treatment; set-up: species or system Balb/c mice; conditions: 3g at the higher dose (10 mg/kg ip)
[12] = tested on: PBL not stimulated with PHA; assay: Cytotoxicity in noncancer cells, resting PBL; type: cell-based; conditions: Homo sapiens, 72 h, read-out: IC50 PBLresting
Procedure, shortened: as §1

[13] = read-out: average IC50 over the seven cell lines
[14] = read-out: IC50 values range in the seven cell lines

COc1ccc(/C=C\c2cc(OC)c(OC)c(OC)c2)cc1O [CA-4, combretastatin A-4]
IC50 [1]: 5 ± 0.6 nM

COc1ccc(/C=C\c2cc(OC)c(OC)c(OC)c2)cc1OP(=O)([O-])[O-].[Na+].[Na+] [CA-4P, combretastatin A-4 phosphate, reference compound]
tumor growth inhibition vs control (significance) [2]: significant relative to the control

COC(=O)c1oc2ccccc2c1Nc1cc(OC)c(OC)c(OC)c1 [Compound 3a, Methyl 3-[(3,4,5-Trimethoxyphenyl)amino]benzofuran-2-carboxylate]
IC50 [3, 13]: 3300 nM

COC(=O)c1oc2cc(OC)ccc2c1Nc1cc(OC)c(OC)c(OC)c1 [Compound 3g, Methyl 3-(3,4,5-Trimethoxyphenylamino)-6-methoxybenzofuran-2-carboxylate]
concentration with statistically significant arrest of HUVEC motility (HUVECs [4]; 6 h incubation): 25 nM
concentration with highly significant arrest of HUVEC motility (HUVECs [4]; after 24 h, lowest tested concentration): 5 nM
HUVEC motility (HUVECs [4]; scratch wound): very efficient in arresting cell motility
apoptosis (annexin-V) (HeLa cells [5]): accumulation of annexin-V positive cells
reduction in number of CD31-positive tumor vessels [6]: about 20%
IC50 (PBL stimulated with PHA): > 10000 nM
caspase activation (immunoblot) (HeLa cells [7]): activation of caspase-9 and caspase-3 in a time- and concentration-dependent manner
Mcl-1 expression (HeLa cells [7]): strongly down-regulated
ROS production (H2-DCFDA) (HeLa cells [8]): production of significant amounts of ROS
mitochondrial transmembrane potential (JC-1) (HeLa cells [8]): time- and concentration-dependent increase in the proportion of cells with depolarized mitochondria
lowest concentration giving a rise in G2/M cells (Jurkat and HeLa cells): 60 nM
effect on preformed HUVEC tubule-like network (HUVECs [9]): clearly disrupted the network of HUVECs
tumor growth inhibition vs control (significance) [2]: did not reach statistical significance
reduction in tumor growth compared with vehicle ([2]; 10 mg/kg intraperitoneally daily): 44.5%
blood vessel number, compound alone ([10]; 100 pmol/egg, without FGF): did not induce blood vessels to increase in number
FGF-induced increase of blood vessels ([10]; FGF 100 ng/egg, even at 1 pmol/egg): strongly reduced
body weight change during treatment [11]: only a small decrease in body weight
IC50 [12]: > 10000 nM
IC50 [3, 14]: 0.3 to 27 nM

CCOC(=O)c1oc2cc(OC)ccc2c1Nc1cc(OC)c(OC)c(OC)c1 [Compound 3h, Ethyl 3-(3,4,5-Trimethoxyphenylamino)-6-methoxybenzofuran-2-carboxylate]
apoptosis (annexin-V) (HeLa cells [5]): accumulation of annexin-V positive cells
caspase activation (immunoblot) (HeLa cells [7]): activation of caspase-9 and caspase-3 in a time- and concentration-dependent manner
Mcl-1 expression (HeLa cells [7]): strongly down-regulated
ROS production (H2-DCFDA) (HeLa cells [8]): production of significant amounts of ROS
mitochondrial transmembrane potential (JC-1) (HeLa cells [8]): time- and concentration-dependent increase in the proportion of cells with depolarized mitochondria
cells arrested in G2/M (Jurkat and HeLa cells; 24 h, at higher concentrations): more than 70%
lowest concentration giving a rise in G2/M cells (Jurkat and HeLa cells): 60 nM
IC50 [12]: > 10000 nM
IC50 [3, 14]: 13 to 100 nM
IC50 [3, 13]: 34 nM

COC(=O)c1oc2c(OC)cccc2c1Nc1cc(OC)c(OC)c(OC)c1 [Compound 3i, Methyl 3-(3,4,5-Trimethoxyphenylamino)-7-methoxybenzofuran-2-carboxylate]
IC50 [3, 13]: 370 nM

CCOC(=O)c1oc2c(OC)cccc2c1Nc1cc(OC)c(OC)c(OC)c1 [Compound 3j, Ethyl 3-(3,4,5-Trimethoxyphenylamino)-7-methoxybenzofuran-2-carboxylate]
IC50 [3, 13]: 670 nM
